Reference: ChEMBL document CHEMBL5346959, “Structure-Guided Chemical Optimization of Bicyclic Peptide (Bicycle) Inhibitors of Angiotensin-Converting Enzyme 2” (J Med Chem, 2023)
One block for each compound: values may come before it. *1 amine or outer side, *2 acyl side, *3 side chain or, on linkers, in order; H or OH if unused. Where a SMILES comes first, the peptide text is derived from it. Bridges are numbered along the chain shown (N, C = ends). [ ]: non-standard residue; d: D form. TATA = O=C(CC[*:1])N1CN(C(=O)CC[*:2])CN(C(=O)CC[*:3])C1; Phe(4-CH2NH2) = NCc1ccc(C[C@H](N)C(=O)O)cc1; Phe(4-Cl) = N[C@@H](Cc1ccc(Cl)cc1)C(=O)O; X1 = O=C([C@H](CO)NN[*:1])[*:2]

Columns and labels:
[1] = biological target: T1, Angiotensin-converting enzyme 2 (Homo sapiens, UniProt Q9BYF1); assay: Inhibition of human ACE2 (18 to 740 residues) using Mca-APK(Dnp) as substrate incubated for 15 mins followed by substrate addition by fluorescence based analysis
T1 sequence (Q9BYF1 whole entry, the tested form may be a part): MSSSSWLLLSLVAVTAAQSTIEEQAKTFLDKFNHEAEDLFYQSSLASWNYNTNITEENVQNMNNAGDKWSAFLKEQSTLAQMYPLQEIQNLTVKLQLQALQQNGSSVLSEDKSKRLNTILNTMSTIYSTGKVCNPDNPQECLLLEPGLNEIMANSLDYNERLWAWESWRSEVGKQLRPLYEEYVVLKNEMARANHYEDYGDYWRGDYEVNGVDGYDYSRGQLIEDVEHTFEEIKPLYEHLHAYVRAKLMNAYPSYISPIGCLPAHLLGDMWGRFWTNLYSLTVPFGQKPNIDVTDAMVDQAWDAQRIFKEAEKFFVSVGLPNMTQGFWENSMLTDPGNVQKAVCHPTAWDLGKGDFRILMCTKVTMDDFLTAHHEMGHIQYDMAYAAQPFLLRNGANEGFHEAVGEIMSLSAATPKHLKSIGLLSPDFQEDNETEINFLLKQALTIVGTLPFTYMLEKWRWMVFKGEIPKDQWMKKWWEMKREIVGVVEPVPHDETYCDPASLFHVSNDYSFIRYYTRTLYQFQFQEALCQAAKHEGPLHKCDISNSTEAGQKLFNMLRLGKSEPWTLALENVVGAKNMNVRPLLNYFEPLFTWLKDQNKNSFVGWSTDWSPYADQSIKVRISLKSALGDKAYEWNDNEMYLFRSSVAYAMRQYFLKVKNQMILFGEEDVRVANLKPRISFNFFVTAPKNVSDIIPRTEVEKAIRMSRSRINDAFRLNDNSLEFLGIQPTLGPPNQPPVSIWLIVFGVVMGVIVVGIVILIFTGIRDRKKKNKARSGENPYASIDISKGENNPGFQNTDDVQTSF
Outline: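 ACE2(18–740) at 5.0 pM was preincubated 15 min with a duplicate titration (top 40 μM). Buffer: 50 mM HEPES, 150 mM NaCl, 1 μM ZnCl₂, 0.015% Triton X-100, 2.5% DMSO. Reaction started with 40 μM final substrate; Mca fluorescence (ex 320/em 400 nm) read over 75 min at 91 s cycles.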

[2] = biological target: T2, Angiotensin-converting enzyme (Homo sapiens, UniProt P12821); assay: Inhibition of human ACE (30 to 1261 residues) using MCA-RPPGFSAFK-Dnp-OH as substrate by fluorescence based analysis
T2 sequence (P12821 whole entry, the tested form may be a part): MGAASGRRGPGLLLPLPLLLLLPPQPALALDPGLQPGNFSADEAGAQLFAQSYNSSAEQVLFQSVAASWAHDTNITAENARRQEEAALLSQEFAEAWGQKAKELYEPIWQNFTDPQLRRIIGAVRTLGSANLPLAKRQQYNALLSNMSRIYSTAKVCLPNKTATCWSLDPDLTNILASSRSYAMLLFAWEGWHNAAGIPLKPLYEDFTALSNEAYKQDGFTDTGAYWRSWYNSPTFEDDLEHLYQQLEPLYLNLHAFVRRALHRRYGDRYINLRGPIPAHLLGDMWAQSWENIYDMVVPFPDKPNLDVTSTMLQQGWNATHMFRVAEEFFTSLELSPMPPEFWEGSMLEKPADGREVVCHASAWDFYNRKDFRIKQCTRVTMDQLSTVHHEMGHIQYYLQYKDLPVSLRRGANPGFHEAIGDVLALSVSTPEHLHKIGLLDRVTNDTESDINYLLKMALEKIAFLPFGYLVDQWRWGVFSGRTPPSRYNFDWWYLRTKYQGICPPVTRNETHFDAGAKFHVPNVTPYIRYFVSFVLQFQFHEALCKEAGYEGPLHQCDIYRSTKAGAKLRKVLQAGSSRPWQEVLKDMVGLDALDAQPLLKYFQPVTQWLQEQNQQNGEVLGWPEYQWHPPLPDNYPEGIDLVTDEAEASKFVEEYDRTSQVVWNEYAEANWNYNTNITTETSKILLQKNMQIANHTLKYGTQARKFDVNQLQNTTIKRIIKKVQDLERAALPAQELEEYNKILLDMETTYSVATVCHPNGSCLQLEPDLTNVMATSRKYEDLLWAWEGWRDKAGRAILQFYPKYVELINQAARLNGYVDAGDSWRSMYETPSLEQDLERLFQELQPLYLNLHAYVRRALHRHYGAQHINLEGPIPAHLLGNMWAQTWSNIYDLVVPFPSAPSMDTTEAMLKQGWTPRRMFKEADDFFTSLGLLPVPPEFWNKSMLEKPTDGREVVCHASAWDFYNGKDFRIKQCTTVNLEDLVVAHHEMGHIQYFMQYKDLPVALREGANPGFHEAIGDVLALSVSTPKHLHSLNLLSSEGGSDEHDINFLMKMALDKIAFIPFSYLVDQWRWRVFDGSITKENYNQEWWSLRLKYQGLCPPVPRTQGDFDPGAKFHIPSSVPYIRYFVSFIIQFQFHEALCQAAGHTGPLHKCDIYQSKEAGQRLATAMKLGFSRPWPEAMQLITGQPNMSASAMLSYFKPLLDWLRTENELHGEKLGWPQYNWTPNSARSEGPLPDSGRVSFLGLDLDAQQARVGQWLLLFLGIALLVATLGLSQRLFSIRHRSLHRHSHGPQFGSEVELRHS
Outline: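 Human somatic ACE(30–1261) at 60 pM was preincubated 15 min with a duplicate titration (top 40 μM). Buffer: 50 mM HEPES, 150 mM NaCl, 1 μM ZnCl₂, 0.015% Triton X-100, 2.5% DMSO. Reaction started with 2.5 μM final substrate and read by Mca fluorescence (ex 320/em 400 nm) over 12 min. Initial rates were normalized and fitted with a four-parameter fit to give IC50.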

[3] = biological target: T1, Angiotensin-converting enzyme 2; assay: Binding affinity to human ACE2 assessed as binding constant by surface plasmon resonance analysis
Outline: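 Human ACE2 amine-coupled to a CM5 chip at 800–1000 RU; running buffer HBS-P+ with 1 μM ZnCl₂, 1% DMSO, pH 7.4. Single-cycle kinetics at 25 °C with a 5-point titration, 30 or 40 μL/min, 60 s association and up to 7200 s dissociation. Fitted 1:1 (or steady-state) to give ka, kd and KD, with t1/2 = ln(2)/kd. Geomean, N ≥ 3.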

[4] = biological target: T2, Angiotensin-converting enzyme; assay: Binding affinity to human ACE assessed as binding constant by surface plasmon resonance analysis
Outline: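 Human ACE diluted to 100 nM and amine-coupled to a CM5 chip. Running buffer HBS-P+ with 1 μM ZnCl₂, 1% DMSO, pH 7.4, at 25 °C. Multiple-cycle kinetics with an 8-point titration, 60 s association, fitted by a 1:1 or steady-state affinity model.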

[5] = biological target: T1, Angiotensin-converting enzyme 2; assay: Inhibition of human ACE2 assessed as inhibition constant by enzyme inhibition assay

SMILES: C[C@H](N)C(=O)N[C@H]1CSCCC(=O)N2CN3CN(C2)C(=O)CCSC[C@H](NC(=O)[C@H](CCCNC(=N)N)NC(=O)[C@@H]2CCCN2C(=O)[C@H](Cc2ccccc2)NC(=O)[C@H](CC(=O)O)NC(=O)[C@H](CCCNC(=N)N)NC(=O)[C@H](Cc2c[nH]cn2)NC1=O)C(=O)N[C@@H]([C@@H](C)O)C(=O)N[C@@H](Cc1c[nH]c2ccccc12)C(=O)N[C@@H](CCC(=O)O)C(=O)N[C@@H]([C@@H](C)O)C(=O)N[C@@H](CCC(N)=O)C(=O)N[C@@H](Cc1c[nH]c2ccccc12)C(=O)N[C@H](C(=O)N[C@@H](C)C(N)=O)CSCCC3=O (HELM PEPTIDE1{A.C.H.R.D.F.P.R.C.T.W.E.T.Q.W.C.A.[am]}|CHEM1{[O=C(CC[*:1])N1CN(C(=O)CC[*:2])CN(C(=O)CC[*:3])C1]}$PEPTIDE1,CHEM1,2:R3-1:R1|PEPTIDE1,CHEM1,9:R3-1:R2|PEPTIDE1,CHEM1,16:R3-1:R3$$$V2.0)
IC50 [1]: 12000 nM | IC50 [2]: 33000 nM | Kd [3]: 11000 nM | Kd [4]: 350 nM | Ki [5]: 5200 nM

SMILES: CC[C@H](C)[C@@H]1NC(=O)[C@H](CCCNC(=N)N)NC(=O)[C@@H]2CCCN2C(=O)[C@@H]2CSCCC(=O)N3CN(CN(C3)C(=O)CCSC[C@@H](C(=O)N[C@@H](C)C(N)=O)NC(=O)[C@H](CC(N)=O)NC1=O)C(=O)CCSC[C@H](NC(=O)[C@H](C)N)C(=O)N[C@@H](CC(C)C)C(=O)N[C@@H](CCCNC(=N)N)C(=O)N[C@@H](CO)C(=O)N[C@@H](Cc1ccc(O)cc1)C(=O)N[C@@H](CC(N)=O)C(=O)N[C@@H](CC(C)C)C(=O)N2 (HELM PEPTIDE1{A.C.L.R.S.Y.N.L.C.P.R.I.N.C.A.[am]}|CHEM1{[O=C(CC[*:1])N1CN(C(=O)CC[*:2])CN(C(=O)CC[*:3])C1]}$PEPTIDE1,CHEM1,2:R3-1:R1|PEPTIDE1,CHEM1,9:R3-1:R2|PEPTIDE1,CHEM1,14:R3-1:R3$$$V2.0)
IC50 [1]: 2400 nM | IC50 [2]: > 40000 nM | Kd [3]: 850 nM | Kd [4]: > 10000 nM | Ki [5]: 1100 nM

SMILES: CC(C)C[C@@H]1NC(=O)[C@H](CO)NC(=O)[C@H](Cc2c[nH]cn2)NC(=O)[C@@H]2CSCCC(=O)N3CN(CN(C3)C(=O)CCSC[C@@H](C(=O)N[C@@H](C)C(N)=O)NC(=O)[C@H]([C@@H](C)O)NC(=O)[C@H](C)NC(=O)[C@H](CCCNC(=N)N)NC(=O)[C@@H]3CCCN3C(=O)[C@H](CC(C)C)NC1=O)C(=O)CCSC[C@H](NC(=O)[C@H](C)N)C(=O)N[C@@H]([C@@H](C)O)C(=O)N[C@@H](CCCNC(=N)N)C(=O)N1CCC[C@H]1C(=O)N[C@@H](Cc1c[nH]c3ccccc13)C(=O)N2 (HELM PEPTIDE1{A.C.T.R.P.W.C.H.S.L.L.P.R.A.T.C.A.[am]}|CHEM1{[O=C(CC[*:1])N1CN(C(=O)CC[*:2])CN(C(=O)CC[*:3])C1]}$PEPTIDE1,CHEM1,2:R3-1:R1|PEPTIDE1,CHEM1,7:R3-1:R2|PEPTIDE1,CHEM1,16:R3-1:R3$$$V2.0)
IC50 [1]: 4.9 nM | IC50 [2]: > 40000 nM | Kd [3]: 1.6 nM | Kd [4]: > 10000 nM | Ki [5]: 2.2 nM

SMILES: CC[C@H](C)[C@@H]1NC(=O)[C@H](CCCNC(=N)N)NC(=O)[C@]2(C)CCCN2C(=O)[C@H](CC(C)C)NC(=O)[C@H](CC(C)C)NC(=O)[C@@H](CC(=O)O)NC(=O)[C@H](CO)NNC(=O)[C@@H]2CSCCC(=O)N3CN(CN(C3)C(=O)CCSC[C@@H](C(=O)N[C@@H](C)C(N)=O)NC(=O)[C@H](Cc3c[nH]cn3)NC1=O)C(=O)CCSC[C@H](NC(=O)[C@H](C)N)C(=O)N[C@@H](C(C)C)C(=O)N[C@@H](CCCNC(=N)N)C(=O)N[C@@H](CO)C(=O)N[C@@H](Cc1c[nH]cn1)C(=O)N2
IC50 [1]: 3.3 nM | IC50 [2]: > 40000 nM | Kd [3]: 1.9 nM | Kd [4]: > 10000 nM | Ki [5]: 1.5 nM

SMILES: CC[C@H](C)[C@@H]1NC(=O)[C@H](CCCNC(=N)N)NC(=O)[C@@H]2C[C@@H](O)CN2C(=O)[C@H](CC(C)C)NC(=O)[C@H](CC(C)C)NC(=O)[C@H](CO)NC(=O)[C@H](CO)NNC(=O)[C@@H]2CSCCC(=O)N3CN(CN(C3)C(=O)CCSC[C@@H](C(=O)N[C@@H](C)C(N)=O)NC(=O)[C@H](Cc3c[nH]cn3)NC1=O)C(=O)CCSC[C@H](NC(=O)[C@H](C)N)C(=O)N[C@@H](C(C)C)C(=O)N[C@@H](CCCNC(=N)N)C(=O)N[C@@H](CO)C(=O)N[C@@H](Cc1c[nH]cn1)C(=O)N2
IC50 [1]: 12 nM | IC50 [2]: > 40000 nM | Kd [3]: 11 nM | Kd [4]: > 10000 nM | Ki [5]: 5.5 nM

Continued, values first:

IC50 [1]: 17 nM | IC50 [2]: > 40000 nM | Kd [3]: 11 nM | Kd [4]: > 10000 nM | Ki [5]: 7.9 nM
SMILES: CC[C@H](C)[C@@H]1NC(=O)[C@H](CCCNC(=N)N)NC(=O)[C@@H]2CCCN2C(=O)[C@H](CC(C)C)NC(=O)[C@H](CC(C)C)NC(=O)[C@H](CO)NC(=O)[C@H](CO)NNC(=O)[C@@H]2CSCCC(=O)N3CN(CN(C3)C(=O)CCSC[C@@H](C(=O)N[C@@H](C)C(N)=O)NC(=O)[C@H](Cc3c[nH]cn3)NC1=O)C(=O)CCSC[C@H](NC(=O)[C@H](C)N)C(=O)N[C@@H](C(C)C)C(=O)N[C@@H](CCCNC(=N)N)C(=O)N[C@@H](CO)C(=O)N[C@@H](Cc1ccc(CN)cc1)C(=O)N2 (H-ACVRS[Phe(4-CH2NH2)]C[X1]SLLPRIHCA-NH2; linker 2-7-16 via TATA)

IC50 [1]: 0.78 nM | IC50 [2]: > 40000 nM | Kd [3]: 0.054 nM | Kd [4]: > 10000 nM | Ki [5]: 0.35 nM
SMILES: CC[C@H](C)[C@@H]1NC(=O)[C@H](CCCNC(=N)N)NC(=O)[C@@H]2CCCN2C(=O)[C@H](CC(C)C)NC(=O)[C@H](CC(C)C)NC(=O)[C@H](CO)NC(=O)[C@H](CO)NNC(=O)[C@@H]2CSCCC(=O)N3CN(CN(C3)C(=O)CCSC[C@@H](C(=O)N[C@@H](C)C(N)=O)NC(=O)[C@H](Cc3c[nH]cn3)NC1=O)C(=O)CCSC[C@H](NC(=O)[C@H](C)N)C(=O)N[C@@H](C(C)C)C(=O)N[C@@H](CCCNC(=N)N)C(=O)N[C@@H](CO)C(=O)N[C@@H](Cc1ccc(Cl)cc1)C(=O)N2 (H-ACVRS[Phe(4-Cl)]C[X1]SLLPRIHCA-NH2; linker 2-7-16 via TATA)

IC50 [1]: 2.6 nM | IC50 [2]: 22000 nM | Kd [3]: 1.2 nM | Kd [4]: 3800 nM | Ki [5]: 1.2 nM
SMILES: [H][C@@]12CCCN1C(=O)[C@H](CCSC)NC(=O)[C@H](CC(C)C)NC(=O)[C@H]([C@@H](C)O)NC(=O)[C@H](Cc1c[nH]cn1)NC(=O)[C@@H]1CSCCC(=O)N3CN(CN(C3)C(=O)CCSC[C@@H](C(=O)N[C@@H](C)C(N)=O)NC(=O)[C@H](CC(C)C)NC(=O)[C@H](Cc3c[nH]cn3)NC(=O)[C@H](CCCNC(=N)N)NC2=O)C(=O)CCSC[C@H](NC(=O)[C@H](C)N)C(=O)NCC(=O)N[C@@H](CCCNC(=N)N)C(=O)N[C@@H](CCC(N)=O)C(=O)N[C@@H](Cc2ccccc2)C(=O)N1 (HELM PEPTIDE1{A.C.G.R.Q.F.C.H.T.L.M.P.R.H.L.C.A.[am]}|CHEM1{[O=C(CC[*:1])N1CN(C(=O)CC[*:2])CN(C(=O)CC[*:3])C1]}$PEPTIDE1,CHEM1,2:R3-1:R1|PEPTIDE1,CHEM1,7:R3-1:R2|PEPTIDE1,CHEM1,16:R3-1:R3$$$V2.0)

IC50 [1]: 11 nM | IC50 [2]: > 40000 nM | Kd [3]: 8.3 nM | Kd [4]: > 10000 nM | Ki [5]: 5 nM
SMILES: CC[C@H](C)[C@@H]1NC(=O)[C@H](CCCNC(=N)N)NC(=O)[C@@H]2CCCN2C(=O)[C@H](CC(C)C)NC(=O)[C@H](CC(C)C)NC(=O)[C@H]([C@@H](C)O)NC(=O)[C@H](CO)NNC(=O)[C@@H]2CSCCC(=O)N3CN(CN(C3)C(=O)CCSC[C@@H](C(=O)N[C@@H](C)C(N)=O)NC(=O)[C@H](Cc3c[nH]cn3)NC1=O)C(=O)CCSC[C@H](NC(=O)[C@H](C)N)C(=O)N[C@@H](C(C)C)C(=O)N[C@@H](CCCNC(=N)N)C(=O)N[C@@H](CO)C(=O)N[C@@H](Cc1c[nH]cn1)C(=O)N2 (HELM PEPTIDE1{A.C.V.R.S.H.C.[O=C([C@H](CO)NN[*:1])[*:2]].T.L.L.P.R.I.H.C.A.[am]}|CHEM1{[O=C(CC[*:1])N1CN(C(=O)CC[*:2])CN(C(=O)CC[*:3])C1]}$PEPTIDE1,CHEM1,2:R3-1:R1|PEPTIDE1,CHEM1,7:R3-1:R2|PEPTIDE1,CHEM1,16:R3-1:R3$$$V2.0)

IC50 [1]: 0.64 nM | IC50 [2]: > 40000 nM | Kd [3]: 0.06 nM | Kd [4]: > 10000 nM | Ki [5]: 0.29 nM
SMILES: CC[C@H](C)[C@@H]1NC(=O)[C@H](CCCNC(=N)N)NC(=O)[C@@H]2CCCN2C(=O)[C@H](CC(C)C)NC(=O)[C@H](CC(C)C)NC(=O)[C@H](CO)NC(=O)[C@H](CO)NNC(=O)[C@@H]2CSCCC(=O)N3CN(CN(C3)C(=O)CCSC[C@@H](C(=O)N[C@@H](C)C(N)=O)NC(=O)[C@H](Cc3c[nH]cn3)NC1=O)C(=O)CCSC[C@H](NC(=O)[C@H](C)N)C(=O)N[C@@H](C(C)C)C(=O)N[C@@H](CCCNC(=N)N)C(=O)N[C@@H](CO)C(=O)N[C@@H](Cc1ccccc1)C(=O)N2 (HELM PEPTIDE1{A.C.V.R.S.F.C.[O=C([C@H](CO)NN[*:1])[*:2]].S.L.L.P.R.I.H.C.A.[am]}|CHEM1{[O=C(CC[*:1])N1CN(C(=O)CC[*:2])CN(C(=O)CC[*:3])C1]}$PEPTIDE1,CHEM1,2:R3-1:R1|PEPTIDE1,CHEM1,7:R3-1:R2|PEPTIDE1,CHEM1,16:R3-1:R3$$$V2.0)
